Neddyl block = blocks human cullin neddylation; P61081+Q13564; TR-FRET cullin neddylation, biochemical; inhibition, % at 25 µM; 0.58% of 360,000 active; AID 651699; in the data active = inhibition above about 36%
HKDC1 inh = inhibitors of human hexokinase HKDC1. recombinant HKDC1, G6PDH/diaphorase resazurin coupled fluorescence. inhibition, % at 20 µM. 0.16% of 340,000 active. AID 493160;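 active = inhibition above about 35% when tested at 20 µM, limit read from the data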;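 note: plate controls were DMSO wells with enzyme for no effect and DMSO wells lacking enzyme for full effect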
Target sequence (Q2TB90 whole entry, looked up): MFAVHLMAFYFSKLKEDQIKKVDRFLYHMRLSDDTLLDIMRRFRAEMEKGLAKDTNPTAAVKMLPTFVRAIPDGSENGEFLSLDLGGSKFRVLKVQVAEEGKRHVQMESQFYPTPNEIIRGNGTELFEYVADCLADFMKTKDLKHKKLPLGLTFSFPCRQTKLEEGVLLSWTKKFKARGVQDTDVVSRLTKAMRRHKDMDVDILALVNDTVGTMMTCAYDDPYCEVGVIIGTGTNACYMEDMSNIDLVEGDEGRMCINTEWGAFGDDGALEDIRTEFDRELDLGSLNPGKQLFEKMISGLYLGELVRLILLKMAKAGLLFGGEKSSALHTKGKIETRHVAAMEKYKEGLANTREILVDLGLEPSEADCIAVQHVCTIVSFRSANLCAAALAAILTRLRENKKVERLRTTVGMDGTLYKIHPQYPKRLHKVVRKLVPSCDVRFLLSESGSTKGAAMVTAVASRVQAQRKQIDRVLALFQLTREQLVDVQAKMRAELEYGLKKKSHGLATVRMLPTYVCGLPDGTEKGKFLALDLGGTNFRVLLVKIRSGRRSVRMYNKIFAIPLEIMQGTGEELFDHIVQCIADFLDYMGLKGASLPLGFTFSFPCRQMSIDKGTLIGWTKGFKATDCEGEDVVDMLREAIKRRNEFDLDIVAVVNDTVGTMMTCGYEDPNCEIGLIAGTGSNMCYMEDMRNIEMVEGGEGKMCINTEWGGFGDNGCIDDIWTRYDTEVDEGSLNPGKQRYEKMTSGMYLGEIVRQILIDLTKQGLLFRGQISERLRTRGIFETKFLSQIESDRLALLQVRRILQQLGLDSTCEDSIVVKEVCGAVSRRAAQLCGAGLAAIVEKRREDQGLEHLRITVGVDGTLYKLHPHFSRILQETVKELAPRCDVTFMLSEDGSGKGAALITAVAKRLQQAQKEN
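Material: recombinant HKDC1 hexokinase; Amount: HKDC1 at 5 µg/mL; Medium: Tris pH 8.0 buffer with MgCl2, Tween-20, BSA, BME; Schedule: 90 min reaction incubation at room temperature, dark; Technique: coupled resazurin fluorescence, excitation 525 nm, emission 613 nm.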
PfG6PD inh = PfG6PD (Plasmodium falciparum) enzyme inhibition. PfGluPho enzyme, NADPH resazurin-diaphorase fluorescence. inhibition, % at 20 µM. 0.78% of 350,000 active;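 active = inhibition reaching at least a set limit at 20 µM in the primary screen, cut at about 59% in these data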;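 note: 0% = DMSO wells with substrate and 100% = DMSO wells lacking glucose-6-phosphate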
M18AAP inhibitor = PfM18AAP enzyme inhibition; 1.2% of 290,000 active; AID 1822; recombinant PfM18AAP, H-Glu-NHMec fluorogenic cleavage; inhibition, % at 7.35 µM;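 active = inhibition above the campaign mean inhibition over all tested compounds plus 3 SD, cut at about 28% in these data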;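 note: 0% = plate median of test compound wells and 100% = 2 mM ZnCl2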
PfGluPho conf = confirmation of Plasmodium falciparum G6PD inhibitors; recombinant PfGluPho, NADPH-diaphorase-resazurin fluorescence; 34% of 2,400 active; shares compounds with PfG6PD inh; inhibition, % at 20 µM;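 active = inhibition of at least 50% at 20 µM in any single replicate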;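 note: 0% = DMSO with substrate and 100% = DMSO lacking glucose-6-phosphate substrate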
Diaph ctr 10uM = counter-screen for P. falciparum G6PD inhibitors: diaphorase inhibitors, oxidizers; shares compounds with PfG6PD inh; inhibition, % at 20 µM; 39% of 820 active; diaphorase-coupled resazurin reduction, fluorescence, NADPH 10 uM; AID 504862;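 active = average inhibition reaching 50% or more with the compound at 20 µM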;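 note: resorufin red fluorescence formed as diaphorase reduces resazurin using NADPH; 0% = DMSO with enzyme and 100% = DMSO without enzyme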
Diaphorase 30uM = inhibits diaphorase or oxidizes, flagging false PfG6PD hits | shares compounds with PfG6PD inh | Diaphorase/resazurin coupled assay, resorufin fluorescence, 30 uM NADPH | inhibition, % at 20 µM | 29% of 820 active | AID 504863;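 active = inhibition averaging 50% or more, tested at 20 µM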;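 note: 0% = DMSO with enzyme and 100% = DMSO wells lacking diaphorase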
Starred values were filed as active, the others as inactive. Only some compounds are listed: those with a hit (about 2.2% of all), similar ones and a draw of the others.

C/C(=N\Nc1cccc([N+](=O)[O-])c1)c1cc(F)ccc1O was read as Neddyl block -10.7, HKDC1 inh -3.8, PfG6PD inh 83.8*, M18AAP inhibitor -3.6 and PfGluPho conf 16.1.
CC(=O)OCCCNc1cc(Sc2nc3ccccc3s2)c2nonc2c1[N+](=O)[O-] was read as Neddyl block -15.8, HKDC1 inh 22.4, PfG6PD inh 99.4*, M18AAP inhibitor -10.3, PfGluPho conf 63.2*, Diaph ctr 10uM -17.6 and Diaphorase 30uM -10.5.
COc1ccc(OC)c(/C=N/NC(=O)CCCC(=O)Nc2cccc(Br)c2)c1 was read as HKDC1 inh 6.4, PfG6PD inh 75.3*, M18AAP inhibitor -1.8 and PfGluPho conf 36.4.
`CCOc1ccccc1CNc1ccc(O)cc1` gave Neddyl block 3.8, HKDC1 inh 23.1, PfG6PD inh 73.9*, M18AAP inhibitor 19.6, PfGluPho conf 63.4*, Diaph ctr 10uM -2.6 and Diaphorase 30uM -3.8.
Screening O=C(Nc1ccccc1C(=O)N/N=C/c1ccco1)c1ccccc1Cl returned Neddyl block -9.0, HKDC1 inh 0.2, PfG6PD inh 69.6*, M18AAP inhibitor -1.4, PfGluPho conf 51.5*, Diaph ctr 10uM 51.6* and Diaphorase 30uM 38.9.
`CC1CCN(S(=O)(=O)c2cn(CC(=O)N3CCN(c4cccc(C(F)(F)F)c4)CC3)cn2)CC1` gave Neddyl block 10.1, HKDC1 inh -6.1, PfG6PD inh 0.4 and M18AAP inhibitor -4.5.
`COC(=O)C(N)Cc1ccc(O)cc1` (stereo not given) gave Neddyl block 1.1, HKDC1 inh -0.1, PfG6PD inh 1.2 and M18AAP inhibitor 4.6.
`CC(NC(=O)CNC(=O)c1cccs1)c1cccc(C(F)(F)F)c1` (stereo not given) gave Neddyl block 8.7, HKDC1 inh -0.7 and PfG6PD inh -5.0.
`COc1cc(C2C(C#N)=C(N)N(N(C)C)C3=C2C(=O)CC(C)(C)C3)ccc1O` (stereo not given) gave Neddyl block -4.9, HKDC1 inh -1.9, PfG6PD inh 2.1 and M18AAP inhibitor -3.1.
COc1ccc([C@H]2C(C#N)=C([S-])N[C@](C)(O)[C@@H]2[n+]2ccccc2)cc1 was read as Neddyl block 12.5, HKDC1 inh 6.4, PfG6PD inh 69.3*, M18AAP inhibitor 10.8 and PfGluPho conf 37.7.
COc1ccc([N+](=O)[O-])cc1/C=N/NC(=O)CNC(=O)C(c1ccccc1)c1ccccc1 was read as Neddyl block 0.2, HKDC1 inh 6.4, PfG6PD inh 139.3*, M18AAP inhibitor 8.0, PfGluPho conf 86.3*, Diaph ctr 10uM 84.8* and Diaphorase 30uM 80.4*.
`COc1ccc(NC(=O)c2ccc3[nH]c(C)c(C)c3c2)cc1` gave Neddyl block 0.6, HKDC1 inh -0.8, PfG6PD inh 67.8*, M18AAP inhibitor 7.8 and PfGluPho conf 27.7.
For Cc1ccc(NCc2ccccc2OCc2ccccc2F)cc1 the results were Neddyl block -1.1, HKDC1 inh 2.8, PfG6PD inh 23.2 and M18AAP inhibitor 1.8.
Cc1cn([C@H]2C[C@H](O)[C@@H](CCC(=O)NCCN3CCCCC3)O2)c(=O)[nH]c1=O was read as Neddyl block 0.0, HKDC1 inh -5.9 and PfG6PD inh 5.6.
Screening CN(C)S(=O)(=O)c1cccc(NC(=O)c2ccc(COc3ccccc3)cc2)c1 returned Neddyl block -42.2, HKDC1 inh -3.9, PfG6PD inh 26.8 and M18AAP inhibitor 1.7.
`Cc1cccc(NS(=O)(=O)c2csc(C(N)=O)c2)c1C` gave Neddyl block -4.8, HKDC1 inh -1.9, PfG6PD inh 2.6 and M18AAP inhibitor 0.8.
`CC(NC(=O)C1CCCN1S(=O)(=O)c1cccc2nsnc12)c1ccccc1` (stereo not given) gave Neddyl block -35.0, HKDC1 inh -3.0, PfG6PD inh -15.1 and M18AAP inhibitor -4.2.
`COc1ccc(OC)c(C2CC(=O)N3CN(c4ccc(C)c(Cl)c4)CSC3=C2C#N)c1` (stereo not given) gave Neddyl block -81.4, HKDC1 inh 2.7, PfG6PD inh 77.6*, M18AAP inhibitor 17.9 and PfGluPho conf 14.2.
COc1cccc(N=c2oc3c(C)ncc(CO)c3cc2C(=O)Nc2ccccc2OC)c1 was read as M18AAP inhibitor -6.9.
`N#CC1=C2SCN(c3ccccc3)CN2C(=O)CC1c1cccs1` (stereo not given) gave Neddyl block -61.7, HKDC1 inh 4.6, PfG6PD inh 70.7*, M18AAP inhibitor 37.4* and PfGluPho conf 36.4.
N#CC1=C2SCN(c3ccccc3)CN2C(=O)CC1c1c(Cl)cccc1Cl (stereo not given) was read as Neddyl block -8.5, HKDC1 inh 7.4, PfG6PD inh 85.5*, M18AAP inhibitor 36.1* and PfGluPho conf 30.4.
`COc1ccc(C(=O)CCc2ccccc2)cc1` gave Neddyl block 0.9, HKDC1 inh 0.3, PfG6PD inh -5.3 and M18AAP inhibitor -2.4.
`Cc1ccc(-c2nc(N3CCOCC3)sc2C(=O)N2CCCCC2)cc1` gave Neddyl block 10.8, HKDC1 inh -10.7, PfG6PD inh 7.3 and M18AAP inhibitor 6.8.
N#C/C(=C\c1coc2ccccc2c1=O)C(N)=S was read as Neddyl block -27.9, HKDC1 inh 1.8, PfG6PD inh 54.6 and M18AAP inhibitor 0.6.
`Cc1ccc(C(=O)OCC(=O)N2CCC(c3ccccc3)=N2)cc1` gave Neddyl block -24.0, HKDC1 inh 1.9 and PfG6PD inh -5.7.
For CCOC(=O)Cc1cc(=O)n2[nH]c(C(C)(C)C)cc2n1 the results were Neddyl block 35.2, HKDC1 inh -0.8, PfG6PD inh 77.9*, M18AAP inhibitor -1.2, PfGluPho conf 75.5*, Diaph ctr 10uM 64.1* and Diaphorase 30uM 45.9.
For N#CC1=C2SCN(Cc3ccccc3)CN2C(=O)CC1c1ccccc1F (stereo not given) the results were Neddyl block -7.0, HKDC1 inh 12.9, PfG6PD inh 61.0*, M18AAP inhibitor 26.1 and PfGluPho conf 26.4.
For CN(CC(=O)Nc1ccc(Cl)c(Cl)c1)C(=O)C1CCCC1 the results were Neddyl block 1.6, HKDC1 inh -4.3 and PfG6PD inh 23.2.
Screening CCCC1CCC(=NNC(=O)CNc2ccc(OC)cc2)CC1 (stereo not given) returned Neddyl block 7.7, HKDC1 inh -2.0, PfG6PD inh -3.9 and M18AAP inhibitor 4.2.
`COc1cccc(/C=N/NC(=O)c2ccc(-c3ccccc3)cc2)c1O` gave Neddyl block -0.1, HKDC1 inh -11.2, PfG6PD inh -7.2 and M18AAP inhibitor 15.1.
COc1ccc2sc(-c3ccccc3OC)c(C#Cc3cncn3C)c2c1 was read as Neddyl block 18.6, HKDC1 inh 12.0 and PfG6PD inh -5.0.
CCCCCN(C(=O)CCC(=O)OCC(=O)NCc1cccc(OC)c1)c1c(N)n(CCCC)c(=O)[nH]c1=O was read as Neddyl block -4.6, HKDC1 inh -3.3, PfG6PD inh -1.2 and M18AAP inhibitor -16.1.
